Assay type in all cases: functional
The test system of test [1] is Rattus norvegicus. The experiment in a line: Compound was tested for the inhibition of rat reversed passive Arthus pleurisy after peroral administration of 10 mg/kg dose at 0.44 mL of exudate volume with 0.55 mL of control (injected intrapleurally). The settings on record: route oral. The method, boiled down:
(§1)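 Male Wistar rats (about 250 g) were given compound orally before the antiserum. Under ether anesthesia, 0.2 mL rabbit anti-egg albumin antiserum was injected intrapleurally. After 30 min, egg albumin (15 mg/100 g body weight in 0.1 mL saline) was given iv. Rats were killed 4.5 h later and the thoracic cavity was rinsed with 5 mL saline. Exudate volume and infiltrated cell number were measured, with inhibition % versus controls as mean ± SEM.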

Test [2] relates to Rattus norvegicus. Briefly: Compound was tested for the inhibition of rat reversed passive Arthus pleurisy after peroral administration of 10 mg/kg dose at 3.2*10e6 no of cells with 2.77*10e6 cells of control. The settings on record: route oral. The method, boiled down:
as §1

Test [3] concerns Rattus norvegicus. The experiment in a line: Compound was tested for the inhibition of rat reversed passive Arthus pleurisy after peroral administration of 3 mg/kg dose at 0.59 mL of exudate volume with 0.55 mL of control (injected intrapleurally). The note with it: route oral. A digest of the protocol:
(§2)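 Male Wistar rats (about 250 g) under ether received 0.2 mL rabbit anti-egg-albumin antiserum intrapleurally. Thirty min later they got 15 mg EA/100 g body weight in 0.1 mL saline iv. Compounds were given orally beforehand. Rats were killed 4.5 h after induction and the thoracic cavity rinsed with 5 mL saline. Exudate volume and infiltrated cell count were read as mean ± SE. % inhibition is versus control.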

For test [4], the system named is Rattus norvegicus. The experiment in a line: Compound was tested for the inhibition of rat reversed passive Arthus pleurisy after peroral administration of 3 mg/kg dose at 4.01*10e6 no of cells with 2.77*10e6 cells of control. The settings on record: route oral. The method, boiled down: as §2
In test [5] the test system is Rattus norvegicus. Briefly: Inhibition of Zymosan-induced rat's paw edema(ZPE) after peroral administration of 100 mg/kg dose. The note with it: route oral. The method, boiled down:
(§3)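 Male Wistar rats (about 150 g) were dosed orally with compound suspended in 5% arabic gum, 1 h before a subplantar hind-paw injection of 0.1 mL saline. The irritant was 1% zymosan for 33 or 1% λ-carrageenin for 34. Paw volume was measured by plethysmograph before dosing and at 4 h (zymosan) or 3 h (carrageenin). Swelling is relative to initial volume, as mean ± SEM. % inhibition is versus the control group's mean swelling.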

Test [6] has as its system Rattus norvegicus. Briefly: Compound was tested for the inhibition of rat reversed passive Arthus pleurisy after peroral administration of 100 mg/kg dose at 0.65 mL of exudate volume with 0.86 mL of control (injected intrapleurally). The settings on record: route oral. A digest of the protocol:
as §1

Test [7] has as its system Rattus norvegicus. The experiment in a line: Antiinflammatory activity on Carrageenan rat's paw edema(CPE) after peroral administration of 100 mg/kg dose with control swelling of 64.2%. The settings on record: route oral. (Carrageenan injected into the paw causes an acute inflammation.)
Test [8] concerns Rattus norvegicus. Briefly: Antiinflammatory activity on Zymosan-induced rat's paw edema(ZPE) after peroral administration of 100 mg/kg dose with control swelling of 71.7%. The note with it: route oral. A digest of the protocol:
(§4)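 Male Wistar rats weighing about 150 g were dosed orally with compound suspended in 5% arabic gum. 1 h later, 1% zymosan in 0.1 mL saline was injected subplantarly into the hind paw. Paw volume was measured by plethysmograph before dosing and 4 h after zymosan, with edema as the volume difference. Inhibition % was derived from mean swelling versus the control group.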

Test [9] concerns Rattus norvegicus. Briefly: Inhibition of carrageenan-induced rat's paw edema (CPE) after peroral administration of 100 mg/kg dose. The note with it: route oral. A digest of the protocol:
as §3

The test system of test [10] is Rattus norvegicus. Briefly: Compound was tested for the inhibition of rat reversed passive Arthus pleurisy after peroral administration of 100 mg/kg dose at 3.02*10e6 no of cells with 3.86*10e6 cells of control. The note with it: route oral. A digest of the protocol: as §1
The subject of test [11] is Rattus norvegicus. Briefly: Compound was tested for the inhibition of rat reversed passive Arthus pleurisy after peroral administration of 100 mg/kg dose at 3.37*10e6 no of cells with 3.62*10e6 cells of control. The settings on record: route oral. The method, boiled down: as §2
The test system of test [12] is Rattus norvegicus. The experiment in a line: Compound was tested for the inhibition of rat reversed passive Arthus pleurisy after peroral administration of 100 mg/kg dose at 0.61 mL of exudate volume with 0.54 mL of control (injected intrapleurally). The settings on record: route oral. A digest of the protocol: as §1
Test [13] deals with Rattus norvegicus. The experiment in a line: Antiinflammatory activity on Carrageenan rat's paw edema(CPE) after peroral administration of 100 mg/kg dose with control swelling of 68.1%. The settings on record: route oral.
For test [14], the system named is Rattus norvegicus. Briefly: Antiinflammatory activity on Zymosan-induced rat's paw edema(ZPE) after peroral administration of 100 mg/kg dose with control swelling of 62.0%. The settings on record: route oral. The method, boiled down:
as §4

Test [15] has as its system Rattus norvegicus. Briefly: Compound was tested for the inhibition of rat reversed passive Arthus pleurisy after peroral administration of 100 mg/kg dose at 0.42 mL of exudate volume with 0.52 mL of control (injected intrapleurally). The settings on record: route oral. The method, boiled down: as §1
For test [16], the system named is Rattus norvegicus. Briefly: Compound was tested for the inhibition of rat reversed passive Arthus pleurisy after peroral administration of 100 mg/kg dose at 2.23*10e6 no of cells with 2.28*10er cells of control. The settings on record: route oral. A digest of the protocol: as §1
Test [17] has as its system Rattus norvegicus. Briefly: Antiinflammatory activity on Zymosan-induced rat's paw edema(ZPE) after peroral administration of 100 mg/kg dose with control swelling of 72.9%. The settings on record: route oral. A digest of the protocol:
as §4

For test [18], the system named is Rattus norvegicus. The experiment in a line: Compound was tested for the inhibition of Zymosan-induced rat's paw edema(ZPE) after peroral administration of 3 mg/kg dose. The settings on record: route oral. The method, boiled down:
as §4

Test [19] has as its system Rattus norvegicus. The experiment in a line: Compound was tested for the inhibition of arachidonic acid-induced rat's paw edema(APE) after peroral administration of 10 mg/kg dose. The settings on record: route oral. The method, boiled down: (§5)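 Test: arachidonic acid paw edema in male Wistar rats of about 150 g. Oral dosing in 5% arabic gum came 1 h before subplantar injection of 1% arachidonic acid sodium salt in 0.1 mL saline into the hind paw. Plethysmograph paw volume was read before dosing and 1 h post-irritant, and edema = volume difference. % inhibition was taken from mean swelling against controls.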

For test [20], the system named is Rattus norvegicus. Briefly: Compound was tested for the inhibition of Zymosan-induced rat's paw edema(ZPE) after peroral administration of 10 mg/kg dose. The settings on record: po. A digest of the protocol:
as §4

In test [21] the test system is Rattus norvegicus. Briefly: Compound was tested for the inhibition of Carrageenan rat's paw edema(CPE) after peroral administration of 10 mg/kg dose. The settings on record: Rattus norvegicus, po.
Test [22] concerns Rattus norvegicus. Briefly: Compound was tested for the inhibition of Carrageenan rat's paw edema(CPE) after peroral administration of 3 mg/kg dose. The note with it: route oral.
Test [23] deals with Rattus norvegicus. Briefly: Antiinflammatory activity on Carrageenan rat's paw edema(CPE) after peroral administration of 10 mg/kg dose with control swelling of 75.8%. The settings on record: route oral.
The test system of test [24] is Rattus norvegicus. Briefly: Antiinflammatory activity on Zymosan-induced rat's paw edema(ZPE) after peroral administration of 3 mg/kg dose with control swelling of 55.1%. The settings on record: route oral. The method, boiled down:
as §4

Test [25] concerns Rattus norvegicus. The experiment in a line: Compound was tested for the inhibition of arachidonic acid-induced rat's paw edema(APE) after peroral administration of 10 mg/kg dose with control swelling of 51.6%. The settings on record: route oral. The method, boiled down:
as §5

Test [26] concerns Rattus norvegicus. The experiment in a line: Antiinflammatory activity on Carrageenan rat's paw edema(CPE) after peroral administration of 3 mg/kg dose with control swelling of 75.8%. The note with it: route oral.
Test [27] deals with Rattus norvegicus. Briefly: Antiinflammatory activity on Zymosan-induced rat's paw edema(ZPE) after peroral administration of 10 mg/kg dose with control swelling of 55.1%. The note with it: route oral. A digest of the protocol: as §4
Test [28] concerns Rattus norvegicus. Briefly: Antiinflammatory activity on Zymosan-induced rat's paw edema(ZPE) after peroral administration of 100 mg/kg dose with control swelling of 55.1%. The settings on record: route oral. A digest of the protocol: as §4
Test [29] concerns Rattus norvegicus. Briefly: Compound was tested for the inhibition of Zymosan-induced rat's paw edema(ZPE) after peroral administration of 30 mg/kg dose. The settings on record: route oral. A digest of the protocol:
as §4

Consider five molecules from ChEMBL document CHEMBL1126267, “A novel synthesis and potent antiinflammatory activity of 4-hydroxy-2(1H)-oxo-1-phenyl-1,8-naphthyridine-3-carboxamides” (1992).

What is called inhibition in vivo is the change of the read-out against control, counted positive when it falls.

On to `COc1ccc2c(c1)c(CC(=O)O)c(C)n2C(=O)c1ccc(Cl)cc1` [INDOMETHACIN], for which the inhibition in vivo at 10 mg/kg with Rattus norvegicus [1] is 23.9%; with Rattus norvegicus [2] it was -20.9%. Further, the results for the inhibition in vivo at 3 mg/kg with Rattus norvegicus [3] and in the test with Rattus norvegicus [4] were -8.7% and -60.2%, respectively.

In the case of `Cc1cccc(NC(=O)c2c(O)c3cccnc3n(-c3ccccc3)c2=O)c1`, the inhibition in vivo at 100 mg/kg with Rattus norvegicus [5] was 14.2%; in the test with Rattus norvegicus [6], 27.3%; with Rattus norvegicus [9], 4.5%; in the test with Rattus norvegicus [10], 28.5%. For the same molecule, the results for the Swelling with Rattus norvegicus [7] and in the test on Rattus norvegicus [8] were 61.3% and 61.5%, respectively.

With `O=C(NCc1ccccc1)c1c(O)c2cccnc2n(-c2ccccc2)c1=O`, the inhibition in vivo at 100 mg/kg is 9.6% in the test with Rattus norvegicus [11], -14.3% in the test on Rattus norvegicus [12], 1.6% in the test on Rattus norvegicus [5] and 11.3% in the test on Rattus norvegicus [9]. Moreover, the Swelling with Rattus norvegicus [13] was determined as 60.4%; with Rattus norvegicus [14] it was 60.3%.

For `CNC(=O)c1c(O)c2cccnc2n(-c2ccccc2)c1=O`, the inhibition in vivo at 100 mg/kg in the test with Rattus norvegicus [15] stood at 22.3%; in the test with Rattus norvegicus [5], 9.6%; with Rattus norvegicus [16] it was 3.2%; in the test on Rattus norvegicus [9], 21%. For the same molecule, the Swelling was 50.7% with Rattus norvegicus [7] and 65.9% with Rattus norvegicus [17].

Consider `CN1C(C(=O)Nc2ccccn2)=C(O)c2ccccc2S1(=O)=O` [PIROXICAM], for which the inhibition in vivo at 3 mg/kg in the test with Rattus norvegicus [18] turned out to be 2.2%; in the test on Rattus norvegicus [22] it was 54.6%. For the same molecule, the inhibition in vivo at 10 mg/kg was 17.2% in the test with Rattus norvegicus [19], 9.4% in the test on Rattus norvegicus [20] and 66% in the test on Rattus norvegicus [21]. Besides, the Swelling amounted to 25.8% in the test on Rattus norvegicus [23]; 53.9% in the test on Rattus norvegicus [24]; 42.7% with Rattus norvegicus [25]; 34.4% in the test with Rattus norvegicus [26]; 61.7% in the test with Rattus norvegicus [27]; 50.3% in the test with Rattus norvegicus [28]. For the same molecule, the inhibition in vivo at 30 mg/kg with Rattus norvegicus [29] stood at 8.7%.
